Assays:
HCT-15 [1] = assay: Cytotoxicity against human HCT15 cells at 10 uM after 48 hrs by SRB assay; format: functional; settings: HCT-15, 48 h, read-out: GI
SF-295 [2] = assay: Cytotoxicity against human SF295 cells at 10 uM after 48 hrs by SRB assay; format: functional; settings: SF-295, 48 h, read-out: GI
A549 [3] = assay: Cytotoxicity against human A549 cells at 10 uM after 48 hrs by SRB assay; format: functional; settings: A549, 48 h, read-out: GI
MCF7 [4] = assay: Cytotoxicity against human MCF7 cells at 10 uM after 48 hrs by SRB assay; format: functional; settings: MCF7, 48 h, read-out: GI
HEp-2 [5] = assay: Cytotoxicity against human Hep2 cells at 10 uM after 48 hrs by SRB assay; format: functional; settings: HEp-2, 48 h, read-out: GI
PC-3 [6] = assay: Cytotoxicity against human PC3 cells at 10 uM after 48 hrs by SRB assay; format: functional; settings: PC-3, 48 h, read-out: GI
DU-145 [7] = assay: Cytotoxicity against human DU145 cells at 10 uM after 48 hrs by SRB assay; format: functional; settings: DU-145, 48 h, read-out: GI
HL-60 [8] = assay: Cytotoxicity against human HL60 cells at 10 uM after 48 hrs by SRB assay; format: functional; settings: HL-60, 48 h, read-out: GI
THP-1 [9] = assay: Cytotoxicity against human THP1 cells at 10 uM after 48 hrs by SRB assay; format: functional; settings: THP-1, 48 h, read-out: GI
HCT-15 [10] = assay: Cytotoxicity against human HCT15 cells at 30 uM after 48 hrs by SRB assay; format: functional; settings: HCT-15, 48 h, read-out: GI
SF-295 [11] = assay: Cytotoxicity against human SF295 cells at 30 uM after 48 hrs by SRB assay; format: functional; settings: SF-295, 48 h, read-out: GI
A549 [12] = assay: Cytotoxicity against human A549 cells at 30 uM after 48 hrs by SRB assay; format: functional; settings: A549, 48 h, read-out: GI
MCF7 [13] = assay: Cytotoxicity against human MCF7 cells at 30 uM after 48 hrs by SRB assay; format: functional; settings: MCF7, 48 h, read-out: GI
HEp-2 [14] = assay: Cytotoxicity against human Hep2 cells at 30 uM after 48 hrs by SRB assay; format: functional; settings: HEp-2, 48 h, read-out: GI
PC-3 [15] = assay: Cytotoxicity against human PC3 cells at 30 uM after 48 hrs by SRB assay; format: functional; settings: PC-3, 48 h, read-out: GI
DU-145 [16] = assay: Cytotoxicity against human DU145 cells at 30 uM after 48 hrs by SRB assay; format: functional; settings: DU-145, 48 h, read-out: GI
HL-60 [17] = assay: Cytotoxicity against human HL60 cells at 30 uM after 48 hrs by SRB assay; format: functional; settings: HL-60, 48 h, read-out: GI
THP-1 [18] = assay: Cytotoxicity against human THP1 cells at 30 uM after 48 hrs by SRB assay; format: functional; settings: THP-1, 48 h, read-out: GI
HCT-15 [19] = assay: Cytotoxicity against human HCT15 cells at 50 uM after 48 hrs by SRB assay; format: functional; settings: HCT-15, 48 h, read-out: GI
SF-295 [20] = assay: Cytotoxicity against human SF295 cells at 50 uM after 48 hrs by SRB assay; format: functional; settings: SF-295, 48 h, read-out: GI
A549 [21] = assay: Cytotoxicity against human A549 cells at 50 uM after 48 hrs by SRB assay; format: functional; settings: A549, 48 h, read-out: GI
MCF7 [22] = assay: Cytotoxicity against human MCF7 cells at 50 uM after 48 hrs by SRB assay; format: functional; settings: MCF7, 48 h, read-out: GI
HEp-2 [23] = assay: Cytotoxicity against human Hep2 cells at 50 uM after 48 hrs by SRB assay; format: functional; settings: HEp-2, 48 h, read-out: GI
PC-3 [24] = assay: Cytotoxicity against human PC3 cells at 50 uM after 48 hrs by SRB assay; format: functional; settings: PC-3, 48 h, read-out: GI
HL-60 [25] = assay: Cytotoxicity against human HL60 cells at 50 uM after 48 hrs by SRB assay; format: functional; settings: HL-60, 48 h, read-out: GI
DU-145 [26] = assay: Cytotoxicity against human DU145 cells at 50 uM after 48 hrs by SRB assay; format: functional; settings: DU-145, 48 h, read-out: GI
THP-1 [27] = assay: Cytotoxicity against human THP1 cells at 50 uM after 48 hrs by SRB assay; format: functional; settings: THP-1, 48 h, read-out: GI
HCT-15 [28] = assay: Cytotoxicity against human HCT15 cells after 48 hrs by SRB assay; format: functional, cell-based; settings: HCT-15, 48 h
A549 [29] = assay: Cytotoxicity against human A549 cells after 48 hrs by SRB assay; format: functional, cell-based; settings: A549, 48 h
SF-295 [30] = assay: Cytotoxicity against human SF295 cells after 48 hrs by SRB assay; format: functional, cell-based; settings: SF-295, 48 h
MCF7 [31] = assay: Cytotoxicity against human MCF7 cells after 48 hrs by SRB assay; format: functional, cell-based; settings: MCF7, 48 h
HEp-2 [32] = assay: Cytotoxicity against human Hep2 cells after 48 hrs by SRB assay; format: functional, cell-based; settings: HEp-2, 48 h
PC-3 [33] = assay: Cytotoxicity against human PC3 cells after 48 hrs by SRB assay; format: functional, cell-based; settings: PC-3, 48 h
DU-145 [34] = assay: Cytotoxicity against human DU145 cells after 48 hrs by SRB assay; format: functional, cell-based; settings: DU-145, 48 h
HL-60 [35] = assay: Cytotoxicity against human HL60 cells after 48 hrs by SRB assay; format: functional, cell-based; settings: HL-60, 48 h
THP-1 [36] = assay: Cytotoxicity against human THP1 cells after 48 hrs by SRB assay; format: functional, cell-based; settings: THP-1, 48 h
SF-295 [37] = assay: Cytotoxicity against human SF295 cells at 20 uM after 48 hrs by SRB assay; format: functional; settings: SF-295, 48 h, read-out: GI
In short: (§1)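 Cells grown in RPMI-1640/MEM with 10% FCS and penicillin/streptomycin at 37 °C in 5% CO2. They adhered overnight in 96-well plates and were exposed to compound for 48 h. Cells were then fixed with ice-cold 50% TCA for 60 min and stained with 0.4% SRB in 1% acetic acid for 30 min. Dye was solubilised in 10 mM Tris base and OD read at 570 nm (reference 620 nm).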

HCT-15 [38] = assay: Cytotoxicity against human HCT15 cells at 20 uM after 48 hrs by SRB assay; format: functional; settings: HCT-15, 48 h, read-out: GI; in short: as §1
A549 [39] = assay: Cytotoxicity against human A549 cells at 20 uM after 48 hrs by SRB assay; format: functional; settings: A549, 48 h, read-out: GI; in short: as §1
PC-3 [40] = assay: Cytotoxicity against human PC3 cells at 20 uM after 48 hrs by SRB assay; format: functional; settings: PC-3, 48 h, read-out: GI; in short: as §1
DU-145 [41] = assay: Cytotoxicity against human DU145 cells at 20 uM after 48 hrs by SRB assay; format: functional; settings: DU-145, 48 h, read-out: GI; in short: as §1
THP-1 [42] = assay: Cytotoxicity against human THP1 cells at 20 uM after 48 hrs by SRB assay; format: functional; settings: THP-1, 48 h, read-out: GI; in short: as §1
HL-60 [43] = assay: Cytotoxicity against human HL60 cells at 20 uM after 48 hrs by SRB assay; format: functional; settings: HL-60, 48 h, read-out: GI
In short: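 HL-60 suspension cells in RPMI-1640/MEM with 10% FCS at 37 °C in 5% CO2 were plated in 96 wells and exposed to compound for 48 h. Cells were fixed with 80% TCA and pelleted at 1500 rpm for 15 min. Staining used 0.4% SRB in 1% acetic acid for 30 min; dye was dissolved in 10 mM Tris base and OD read at 570/620 nm.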

Row | SMILES | inhibition of growth at 10 µM (HCT-15 [1]) | inhibition of growth at 10 µM (SF-295 [2]) | inhibition of growth at 10 µM (A549 [3]) | inhibition of growth at 10 µM (MCF7 [4]) | inhibition of growth at 10 µM (HEp-2 [5]) | inhibition of growth at 10 µM (PC-3 [6]) | inhibition of growth at 10 µM (DU-145 [7]) | inhibition of growth at 10 µM (HL-60 [8]) | inhibition of growth at 10 µM (THP-1 [9]) | inhibition of growth at 30 µM (HCT-15 [10]) | inhibition of growth at 30 µM (SF-295 [11]) | inhibition of growth at 30 µM (A549 [12]) | inhibition of growth at 30 µM (MCF7 [13]) | inhibition of growth at 30 µM (HEp-2 [14]) | inhibition of growth at 30 µM (PC-3 [15]) | inhibition of growth at 30 µM (DU-145 [16]) | inhibition of growth at 30 µM (HL-60 [17]) | inhibition of growth at 30 µM (THP-1 [18]) | inhibition of growth at 50 µM (HCT-15 [19]) | inhibition of growth at 50 µM (SF-295 [20]) | also measured
1 | C=C(C)[C@@H]1CC[C@]2(C(=O)O)CC[C@]3(C)[C@H](CC[C@@H]4[C@@]5(C)CC[C@H](OCc6cn(-c7cccc(I)c7)nn6)C(C)(C)[C@@H]5CC[C@]43C)[C@@H]12 | 29% | 6% | 28% | 51% | 71% | 8% | 23% | 13% | 9% | 45% | 27% | 27% | 58% | 74% | 24% | 62% | 45% | 41% | 54% | 66% | inhibition of growth at 50 µM (A549 [21]): 33%; inhibition of growth at 50 µM (MCF7 [22]): 61%; inhibition of growth at 50 µM (HEp-2 [23]): 72%; inhibition of growth at 50 µM (PC-3 [24]): 27%; inhibition of growth at 50 µM (HL-60 [25]): 64%; inhibition of growth at 50 µM (DU-145 [26]): 62%; inhibition of growth at 50 µM (THP-1 [27]): 56%; IC50 (HCT-15 [28]): 39 µM; IC50 (A549 [29]): > 50 µM; IC50 (SF-295 [30]): 44 µM; IC50 (MCF7 [31]): 8 µM; IC50 (HEp-2 [32]): 3.8 µM; IC50 (PC-3 [33]): 39 µM; IC50 (DU-145 [34]): 25 µM; IC50 (HL-60 [35]): 43 µM; IC50 (THP-1 [36]): 46 µM
2 | C=C(C)[C@@H]1CC[C@]2(C(=O)O)CC[C@]3(C)[C@H](CC[C@@H]4[C@@]5(C)CC[C@H](OCc6cn(-c7cccc(CO)c7)nn6)C(C)(C)[C@@H]5CC[C@]43C)[C@@H]12 | 11% | 27% | 43% | 36% | 51% | 4% | 43% | 53% | 50% | 70% | 37% | 45% | 71% | 74% | 29% | 52% | 93% | 91% | 71% | 47% | inhibition of growth at 50 µM (A549 [21]): 67%; inhibition of growth at 50 µM (MCF7 [22]): 75%; inhibition of growth at 50 µM (HEp-2 [23]): 78%; inhibition of growth at 50 µM (PC-3 [24]): 49%; inhibition of growth at 50 µM (HL-60 [25]): 95%; inhibition of growth at 50 µM (DU-145 [26]): 65%; inhibition of growth at 50 µM (THP-1 [27]): 93%; IC50 (HCT-15 [28]): 25 µM; IC50 (A549 [29]): 32 µM; IC50 (SF-295 [30]): 53 µM; IC50 (MCF7 [31]): 17 µM; IC50 (HEp-2 [32]): 8 µM; IC50 (PC-3 [33]): 50 µM; IC50 (DU-145 [34]): 23 µM; IC50 (HL-60 [35]): 7 µM; IC50 (THP-1 [36]): 10 µM
3 | O=c1[nH]cc(F)c(=O)[nH]1 [FLUOROURACIL] | – | – | – | – | – | – | – | – | – | – | – | – | – | – | – | – | – | – | – | – | inhibition of growth at 20 µM (SF-295 [37]): 73%; inhibition of growth at 20 µM (HCT-15 [38]): 72%; inhibition of growth at 20 µM (A549 [39]): 75%; inhibition of growth at 20 µM (PC-3 [40]): 64%; inhibition of growth at 20 µM (DU-145 [41]): 72%; inhibition of growth at 20 µM (THP-1 [42]): 83%; inhibition of growth at 20 µM (HL-60 [43]): 89%

— ChEMBL document CHEMBL2380302, “Synthesis of 3-O-propargylated betulinic acid and its 1,2,3-triazoles as potential apoptotic agents” (Eur J Med Chem, 2013)
